Screening results: PubChem BioAssay, several laboratories
This is a sample that favours compounds with a hit; in the whole collection about 9.2% have one here.
Dynein cargo inh: inhibitors of GR-EGFP nuclear translocation, primary screen, dynein cargo transport inhibitor project, imaging, high-content, 3617.4 mouse cells; z-score, hits read low; AID 1381, 2008; 220,000 compounds, 0.47% hits; test concentration mostly 20 µM; stimulated with dexamethasone, 1 µM; stronger effect = lower value;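 active = plate z-score of nuclear minus cytoplasmic receptor signal below a set negative limit, without overly bright fluorescence or cell loss, cut at about -3.5 in these data, passing the limit was not always enough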;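 note: z-score of nuclear minus cytoplasmic ring GR-EGFP intensity difference per well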
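medium = tetracycline-free induction medium containing charcoal-stripped FBS | also added = 1.0 µM final dexamethasone stimulus | schedule = 48 h induction, 1 h compound, 30 min dex at 37 °C | technique = fixed, Hoechst-stained cells imaged at 10x for EGFP | measure = GR-EGFP nuclear translocation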
Lmaj promast: Leishmania major promastigote growth inhibition, primary screen. inhibition, % at 10 µM. 200,000 compounds, 9% hits. AID 1063, 2008. Leishmania major promastigotes, resazurin fluorescence viability; in the data active = inhibition above about 50%;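 note: promastigotes grown with compound for 44 hours at 28 °C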
PTEN del growth: growth suppression of PTEN-null HCT116, primary screen, cell-based, CellTiter-Glo; AID 827, 2007; viability, % at 10 µM; HCT116 PTEN-null viability, 60 h; stronger effect = lower value; 140,000 compounds, 1.2% hits;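 active = viability at or below a set limit, 4 SD under the median of all tested compounds, cut at about 3.7% in these data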;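 note: PTEN knockout HCT116 line with beta catenin targeted HCT116 as companion control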
Autophagy mod: autophagy modulators in MEF cells, primary screen, imaging, high-content, MEF GFP-LC3 | MEF GFP-LC3 puncta imaging; test concentration mostly 10 µM | calls only at 10 µM (by protocol) | 190,000 compounds, 0.98% hits | AID 463193, 2010;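 active = percentage of spot-positive cells more than 3 SD above its plate mean, without a fluorescence outlier flag or 80% toxicity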
bCat KO growth: primary screen for growth suppressors in beta-catenin knockout HCT116 cells (colon tumor, human) | viability, % at 10 µM | HCT116 beta-catenin knockout viability, CellTiter-Glo, 60 h; stronger effect = lower value | 140,000 compounds, 1.5% hits;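 active = viability at or under a set limit, the compound median less 4 SD, cut at about 6% in these data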
Hits are given with their value.

For C/C=C/C(=O)N1c2ccc(C)cc2C(C)=CC1(C)C the results were Dynein cargo inh inactive.
CS(=O)(=O)N(CC(=O)Nc1ccc2c(c1)OCCO2)Cc1ccc(Cl)cc1 was read as Dynein cargo inh inactive, Lmaj promast 96, PTEN del growth inactive, Autophagy mod inactive and bCat KO growth inactive.
CCn1c(=N)n(CC(=O)C23CC4CC(CC(C4)C2)C3)c2ccccc21 was read as Dynein cargo inh inactive, Lmaj promast 62, PTEN del growth inactive, Autophagy mod inactive and bCat KO growth inactive.
Screening COC(=O)[C@H](CC(C)C)NC(=O)N1CCN(c2cccc(C(F)(F)F)c2)CC1 returned Dynein cargo inh inactive, Lmaj promast inactive, PTEN del growth inactive, Autophagy mod inactive and bCat KO growth inactive.
For COc1ccc(NC(=S)N2CCC(C(=O)c3ccc(F)cc3)CC2)c(OC)c1 the results were Dynein cargo inh inactive, Lmaj promast inactive and Autophagy mod inactive.
COc1cc(C(=O)OCCCN=C2NS(=O)(=O)c3ccccc32)cc(OC)c1OC was read as Dynein cargo inh inactive, Lmaj promast inactive and Autophagy mod inactive.
CCN(CC)S(=O)(=O)c1ccc(OC)c(NC(=S)Nc2cc(C)ccc2C)c1 was read as Dynein cargo inh inactive, Lmaj promast inactive, PTEN del growth inactive, Autophagy mod inactive and bCat KO growth inactive.
Screening Cc1cc(C)cc(CC(Cc2nc3ccccc3[nH]2)c2nc3ccccc3[nH]2)c1 (stereo not given) returned Dynein cargo inh inactive, Lmaj promast 91, PTEN del growth inactive, Autophagy mod inactive and bCat KO growth inactive.
Cc1ccc(Sc2ccc(NC(=O)CCl)cc2)c(C)c1 was read as Dynein cargo inh inactive, Lmaj promast 97, PTEN del growth inactive, Autophagy mod inactive and bCat KO growth inactive.
CCc1nc(Nc2ccncc2)c2oc3ccccc3c2n1 was read as Dynein cargo inh inactive, Lmaj promast 99.8, PTEN del growth 1.7, Autophagy mod inactive and bCat KO growth 2.0.
`COc1ccc(-c2csc3nc(C(C)(C)C)oc(=O)c23)cc1OC` gave Dynein cargo inh inactive, Lmaj promast inactive and Autophagy mod inactive.
Screening CCN(CC)CCCNc1nc2cc(OC)c(OC)cc2c2nc(-c3ccccc3)nn12 returned Dynein cargo inh inactive, Lmaj promast 101, PTEN del growth 0.8, Autophagy mod active and bCat KO growth 0.8.
`COc1ccc(C(C(=O)NC2CCCCC2)N(Cc2cccs2)C(=O)Cc2c[nH]c3ccccc23)cc1` (stereo not given) gave Dynein cargo inh inactive, Lmaj promast inactive, PTEN del growth inactive, Autophagy mod inactive and bCat KO growth inactive.
`Cc1onc(-c2c(F)cccc2Cl)c1C(=O)OCn1nnc2ccccc2c1=O` gave Dynein cargo inh inactive, Lmaj promast 99, PTEN del growth inactive, Autophagy mod inactive and bCat KO growth inactive.
Nc1cc[n+](CC(=O)c2ccc3c(c2)OCCO3)cc1 was read as Dynein cargo inh inactive, Lmaj promast 78, PTEN del growth inactive, Autophagy mod inactive and bCat KO growth inactive.
For O=C(OCC(=O)N1CCc2ccccc21)c1ccccc1 the results were Dynein cargo inh inactive, Lmaj promast inactive, PTEN del growth inactive, Autophagy mod inactive and bCat KO growth inactive.
For COc1ccc2c(C)cc(N3CCCCCC3)nc2c1 the results were Dynein cargo inh inactive, Lmaj promast 60.6 and Autophagy mod inactive.
Screening Cc1ccc(/C([O-])=C(/C(=S)NCc2ccc3c(c2)OCO3)[n+]2ccc(N(C)C)cc2)c(C)c1 returned Dynein cargo inh inactive, Lmaj promast inactive and Autophagy mod inactive.
Screening CCN(CC)S(=O)(=O)c1cccc(C(=O)N/N=C(\C)c2ccc(O)cc2O)c1 returned Dynein cargo inh inactive, Lmaj promast 68 and Autophagy mod inactive.
O=C(Nc1ccc(N2C(=O)C3CCCCC3C2=O)cc1Cl)c1cccs1 (stereo not given) was read as Dynein cargo inh inactive, Lmaj promast inactive and Autophagy mod inactive.
Screening CCOc1ccc(OCC)c(NC(=O)CN2CCC(NC(=O)c3cccc(F)c3)CC2)c1 returned Dynein cargo inh inactive, Lmaj promast inactive, PTEN del growth inactive, Autophagy mod inactive and bCat KO growth inactive.
For CCN1CCN(CCNC(=O)c2ccc(/C=C3\Sc4ccccc4N(Cc4ccccc4F)C3=O)cc2)CC1 the results were Dynein cargo inh inactive, Lmaj promast 100.4 and Autophagy mod active.
For O=C(c1ccc(CNS(=O)(=O)c2ccccc2)cc1)N1CCN(Cc2ccccc2)CC1 the results were Dynein cargo inh inactive, Lmaj promast 72, PTEN del growth inactive, Autophagy mod inactive and bCat KO growth inactive.
COc1cc(C#N)c(NC(=S)N2CCOCC2)cc1OC was read as Dynein cargo inh inactive, Lmaj promast inactive and Autophagy mod inactive.
Cc1cc(=O)[nH]c(SCc2nc3ccc([N+](=O)[O-])cc3[nH]2)n1 was read as Dynein cargo inh inactive, Lmaj promast 55, PTEN del growth inactive, Autophagy mod inactive and bCat KO growth inactive.
`CCCN1C(=O)/C(=C/c2nc3ccccc3c(=O)[nH]2)c2cc(C)ccc21` gave Dynein cargo inh inactive.
For CCOC(=O)c1cc(-c2ccc(OC)cc2)n(CCC(=O)NC2CCN(Cc3ccccc3)CC2)c1C the results were Dynein cargo inh inactive, Lmaj promast 84 and Autophagy mod inactive.
Screening CC1CCCCN1C(=O)CSc1nc2cc3c(cc2c(=O)n1Cc1ccc2c(c1)OCO2)OCO3 (stereo not given) returned Dynein cargo inh inactive, Lmaj promast 54.1, PTEN del growth inactive, Autophagy mod inactive and bCat KO growth inactive.
Cc1[nH]n(C(N)=S)c(=O)c1N=Nc1cc(-c2ccc(Br)cc2)[nH]n1 was read as Dynein cargo inh inactive, Lmaj promast 57 and Autophagy mod inactive.
Screening COc1ccc(N2CC(C)Cn3c2nc2c3c(=O)[nH]c(=O)n2C)cc1 (stereo not given) returned Dynein cargo inh inactive, Lmaj promast inactive, PTEN del growth inactive, Autophagy mod inactive and bCat KO growth inactive.
For COC(=O)c1ccccc1NC(=O)CN1CCN(C23CC4CC(CC(C4)C2)C3)CC1 the results were Dynein cargo inh inactive, Lmaj promast 86, PTEN del growth inactive, Autophagy mod inactive and bCat KO growth inactive.
CC[n+]1c(/C=C/c2ccc(N(C)C)cc2)ccc2ccccc21 was read as Dynein cargo inh inactive, Lmaj promast 100, PTEN del growth 2.1, Autophagy mod inactive and bCat KO growth 3.4.
